ChEMBL document CHEMBL2346523, “Synthesis and in vitro and in vivo characterization of highly β1-selective β-adrenoceptor partial agonists” (J Med Chem, 2013)
pEC50, pKd: −log10 of the molar value. The source made the active and inactive calls. No cut-off for these calls is given here.

Legend:
CHO-K1 = assay: Selectivity ratio of Kd for human beta1 adrenoceptor expressed in CHOK1 cells by radioligand displacement assay to Kd for human beta2 adrenoceptor expressed in CHOK1 cells by radioligand displacement assay; format: cell-based
Summary of the method: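 Whole-cell 3H-CGP 12177 binding (0.73 nM) in confluent CHO-K1 cells expressing human β1 or β2, 2 h at 37 °C. Cells were washed with cold PBS and counted by scintillation. Nonspecific binding was defined with 10 μM propranolol. IC50 came from a one-site fit, converted to KD; […] KD ratio. Triplicate points.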

[1] = molecular target: T1, Beta-2 adrenergic receptor (Homo sapiens, UniProt P07550); assay: Displacement of [3H]-CGP12177 from human beta2 adrenoceptor expressed in CHOK1 cells after 2 hrs by scintillation counting analysis; format: cell-based, CHO-K1; details: for inhibition: CHO-K1
[2] = molecular target: T2, Beta-3 adrenergic receptor (Homo sapiens, UniProt P13945); assay: Agonist activity at human beta3 adrenoceptor expressed in CHOK1 cells assessed as induction of [3H]cAMP accumulation at 10 uM after 5 hrs relative to isoprenaline; format: functional, cell-based; details: CHO-K1
Summary of the method: (§1)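 CHO-K1 cells stably expressing human β3 (790 fmol/mg protein) were grown to confluence and prelabelled 2 h with 2 μCi/mL 3H-adenine. Cells then had 15 min in 1 mM IBMX, followed by ligand for 5 h. The reaction was stopped with HCl, and 3H-cAMP was isolated on Dowex/alumina columns. Responses are % of 10 μM isoprenaline. Mean ± SEM of separate experiments.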
Target sequence in this assay (P13945 whole entry, looked up): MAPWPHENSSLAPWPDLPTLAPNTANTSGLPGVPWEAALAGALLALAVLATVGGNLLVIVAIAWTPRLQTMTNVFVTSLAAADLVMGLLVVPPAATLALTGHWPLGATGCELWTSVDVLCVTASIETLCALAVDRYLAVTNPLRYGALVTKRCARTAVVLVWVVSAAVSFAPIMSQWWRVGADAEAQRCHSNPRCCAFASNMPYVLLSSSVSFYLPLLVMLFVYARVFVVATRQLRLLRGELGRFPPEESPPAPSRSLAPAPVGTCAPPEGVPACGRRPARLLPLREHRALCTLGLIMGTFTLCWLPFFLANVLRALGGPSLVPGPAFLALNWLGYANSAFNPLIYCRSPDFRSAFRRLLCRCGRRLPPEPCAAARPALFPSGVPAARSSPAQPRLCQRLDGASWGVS

[3] = molecular target: T2, Beta-3 adrenergic receptor; assay: Antagonist activity at human beta3 adrenoceptor expressed in CHOK1 cells assessed as inhibition of cimaterol-induced [3H]cAMP accumulation incubated for 15 mins prior to cimaterol induction measured after 5 hrs; format: functional, cell-based, CHO-K1; details: for pKd: read-out: Kd; for Kd: read-out: pKd (converted)
Summary of the method: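 3H-cAMP accumulation in CHO-K1 cells stably expressing human β1, β2 or β3 adrenoceptors, prelabelled with 3H-adenine. Log KD was taken from the dose ratio shift, or by the Stephenson partial-agonist method when partial agonism was seen. Triplicates, on the same cell passage.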
Target sequence in this assay (P13945 whole entry): as the sequence (P13945 whole entry, looked up) above

[4] = molecular target: T1, Beta-2 adrenergic receptor; assay: Antagonist activity at human beta2 adrenoceptor expressed in CHOK1 cells assessed as inhibition of cimaterol-induced [3H]cAMP accumulation incubated for 15 mins prior to cimaterol induction measured after 5 hrs; format: functional, cell-based, CHO-K1; details: for Kd: read-out: pKd (converted)
Target sequence in this assay (P07550 whole entry): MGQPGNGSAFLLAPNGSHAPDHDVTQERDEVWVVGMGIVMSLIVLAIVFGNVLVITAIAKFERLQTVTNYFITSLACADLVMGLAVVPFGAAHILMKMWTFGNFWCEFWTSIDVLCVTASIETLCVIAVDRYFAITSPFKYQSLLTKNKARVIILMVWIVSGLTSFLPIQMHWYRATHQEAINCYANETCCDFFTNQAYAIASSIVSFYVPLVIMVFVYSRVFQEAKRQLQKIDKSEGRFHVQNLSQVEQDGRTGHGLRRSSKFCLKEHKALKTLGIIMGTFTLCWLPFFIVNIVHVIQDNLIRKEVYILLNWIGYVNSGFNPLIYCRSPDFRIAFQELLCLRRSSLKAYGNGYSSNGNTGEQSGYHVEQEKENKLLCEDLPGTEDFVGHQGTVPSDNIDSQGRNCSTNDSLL

[5] = molecular target: T3, Beta-1 adrenergic receptor (Homo sapiens, UniProt P08588); assay: Antagonist activity at human beta1 adrenoceptor expressed in CHOK1 cells assessed as inhibition of cimaterol-induced [3H]cAMP accumulation incubated for 15 mins prior to cimaterol induction measured after 5 hrs; format: functional, cell-based, CHO-K1
[6] = molecular target: T3, Beta-1 adrenergic receptor; assay: Displacement of [3H]-CGP12177 from human beta1 adrenoceptor expressed in CHOK1 cells after 2 hrs by scintillation counting analysis; format: cell-based, CHO-K1
[7] = molecular target: T3, Beta-1 adrenergic receptor; assay: Partial agonist activity at human beta1 adrenoceptor expressed in CHOK1 cells assessed as induction of [3H]cAMP accumulation after 5 hrs; format: functional, cell-based, CHO-K1
[8] = molecular target: T2, Beta-3 adrenergic receptor; assay: Agonist activity at human beta3 adrenoceptor expressed in CHOK1 cells assessed as induction of [3H]cAMP accumulation after 5 hrs relative to isoprenaline; format: functional, cell-based; details: CHO-K1
Target sequence in this assay (P13945 whole entry, looked up): as the sequence (P13945 whole entry, looked up) above

Rattus norvegicus [9] = assay: Partial agonist activity at beta1 adrenoceptor in conscious free moving Sprague-Dawley rat model assessed as inhibition of heart rate responses at 2 mg/kg, iv administered as bolus followed by 1 mg/kg/hr, iv administered as 90 mins infusion measured for 0.5 hrs to 25 hrs relative to 40 to 120 ng/kg of isoprenaline; format: functional, organism-based
Summary of the method: (§2)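 Conscious, unrestrained adult male Sprague–Dawley rats (300–350 g) with an implanted Doppler probe, an aortic catheter for blood pressure and heart rate, and a jugular catheter for dosing; studied 24 h after catheterisation. Atropine methyl nitrate 1 mg/kg/h was infused throughout. Isoprenaline 3 min infusions (12, 40, 120 ng/kg/min) were given before and from 30 min after saline or HCl salt iv bolus plus infusion. Response = third-minute value minus pre-infusion steady state; hindquarters conductance derived from BP and Doppler shift; n = 4.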

Rattus norvegicus [10] = assay: Agonist activity at beta2 adrenoceptor in conscious free moving Sprague-Dawley rat model assessed as effect on hindquarters response at 2 mg/kg, iv administered as bolus dose followed by 1 mg/kg/hr, iv administered as 90 mins infusion measured for 0.5 hrs to 25 hrs; format: functional, organism-based; summary of the method: as §2
[11] = molecular target: T2, Beta-3 adrenergic receptor; assay: Agonist activity at human beta3 adrenoceptor expressed in CHOK1 cells assessed as induction of [3H]cAMP accumulation at 100 uM after 5 hrs relative to isoprenaline; format: functional, cell-based; details: CHO-K1; summary of the method: as §1
Target sequence in this assay (P13945 whole entry, looked up): as above

Rattus norvegicus [12] = assay: Partial agonist activity at beta1 adrenoceptor in conscious free moving Sprague-Dawley rat model assessed as increase in heart rate at 2 mg/kg, iv bolus followed by 1 mg/kg/hr, iv infusion for 90 mins measured for 0.5 hrs to 25 hrs relative to 120 ng/kg of isoprenaline; format: functional; summary of the method: as §2

T3 sequence (P08588 whole entry): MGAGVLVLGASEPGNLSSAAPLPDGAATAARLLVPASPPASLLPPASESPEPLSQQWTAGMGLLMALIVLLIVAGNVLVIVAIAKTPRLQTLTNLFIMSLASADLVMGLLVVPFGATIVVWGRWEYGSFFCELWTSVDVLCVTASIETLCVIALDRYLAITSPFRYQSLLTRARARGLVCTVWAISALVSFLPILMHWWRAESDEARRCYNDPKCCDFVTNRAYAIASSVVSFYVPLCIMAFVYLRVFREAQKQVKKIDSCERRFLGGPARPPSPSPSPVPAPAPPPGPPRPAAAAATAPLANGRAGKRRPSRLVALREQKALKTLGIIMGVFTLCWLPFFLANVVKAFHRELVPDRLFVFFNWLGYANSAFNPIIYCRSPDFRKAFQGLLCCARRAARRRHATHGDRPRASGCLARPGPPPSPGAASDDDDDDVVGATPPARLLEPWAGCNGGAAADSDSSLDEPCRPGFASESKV

Question: O=C(NCCNCC(O)COc1ccc(OCCOC2CCCC2)cc1)Nc1ccc(Br)cc1 (centres undefined) was tested. Which Selectivity ratio (CHO-K1) did it give?
Answer: 81

Question: How did the Selectivity ratio (CHO-K1) turn out when COc1ccccc1NC(=O)NCCNCC(O)COc1ccc(OCCOC2CCCC2)cc1 (centres undefined) was run?
Answer: 12

Question: For O=C(NCCNCC(O)COc1ccc(OCCOC2CCCC2)cc1)Nc1ccc(F)cc1 (centres undefined), which Selectivity ratio (CHO-K1) is on record?
Answer: 60

Question: For COc1ccc(NC(=O)NCCNCC(O)COc2ccc(OCCOC3CCCC3)cc2)cc1 (centres undefined), which Selectivity ratio (CHO-K1) is on record?
Answer: 87

Question: With O=C(NCCNCC(O)COc1ccc(OCCOC2CCCC2)cc1)Nc1ccccc1 (centres undefined) as the molecule, how does the Selectivity ratio (CHO-K1) read?
Answer: 213

Question: And the pKd [1]?
Answer: 5.58

Question: And the Activity [2]?
Answer: 4%

Question: And the pKd [3]?
Answer: < 5.00

Question: What about the Kd [4] of the same molecule?
Answer: 1200 nM

Question: What about the pKd [5] of the same molecule?
Answer: 8.46

Question: What about the pKd [6] of the same molecule?
Answer: 7.91

Question: What about the pEC50 [7] of the same molecule?
Answer: 8.35

Question: How did the Selectivity ratio (CHO-K1) turn out when O=C(NCCNCC(O)COc1ccc(OCCOC2CCCC2)cc1)Nc1cccc(O)c1 (centres undefined) was run?
Answer: 110

Question: CC(C)NCC(O)c1ccc(N)c(C#N)c1 (centres undefined) was tested. Which Activity [8] did it give?
Answer: 89.6%

Question: For O=C(NCCNCC(O)COc1ccc(OCCOCC2CC2)cc1)Nc1ccc(O)cc1 (centres undefined) [listing 1 of 2 here], which inhibition [1] is on record?
Answer: inactive

Question: And the Activity [2]?
Answer: 12.5%

Question: What about the inhibition (Rattus norvegicus [9]) of the same molecule?
Answer: Active

Question: And the Activity (Rattus norvegicus [10])?
Answer: inactive

Question: Which Selectivity ratio (CHO-K1) does the source give for O=C(NCCNCC(O)COc1ccc(OCCOC2CCCC2)cc1)Nc1cccc(Cl)c1 (centres undefined) here?
Answer: 331

Question: And the pKd [1]?
Answer: 5.69

Question: And the Activity [2]?
Answer: 2%

Question: What about the Kd [3] of the same molecule?
Answer: 6030 nM

Question: And the Kd [4]?
Answer: 794 nM

Question: And the pKd [5]?
Answer: 8.83

Question: And the pKd [6]?
Answer: 8.21

Question: What about the pEC50 [7] of the same molecule?
Answer: 8.52

Question: O=C(NCCNCC(O)COc1ccc(O)cc1)N1CCOCC1 (centres undefined) was tested. Which Activity [11] did it give?
Answer: 38.3%

Question: O=C(NCCNCC(O)COc1ccc(OCCOCC2CC2)cc1)Nc1ccc(O)cc1 (centres undefined) [listing 2 of 2 here] was tested. Which pKd [3] did it give?
Answer: < 5.00

Question: And the Kd [4]?
Answer: 7080 nM

Question: What about the pKd [5] of the same molecule?
Answer: 7.75

Question: And the pKd [6]?
Answer: 7.49

Question: And the pEC50 [7]?
Answer: 8.01

Question: O=C(NCCNCC(O)COc1ccc(OCCOC2CCCC2)cc1)Nc1cccc(F)c1 (centres undefined) was tested. Which Selectivity ratio (CHO-K1) did it give?
Answer: 43

Question: How did the Selectivity ratio (CHO-K1) turn out when Cc1ccccc1NC(=O)NCCNCC(O)COc1ccc(OCCOC2CCCC2)cc1 (centres undefined) was run?
Answer: 11

Question: O=C(NCCNCC(O)COc1ccc(OCCOC2CCCC2)cc1)Nc1ccc(C(F)(F)F)cc1 (centres undefined) was tested. Which Selectivity ratio (CHO-K1) did it give?
Answer: 87

Question: For CCOCCOc1ccc(OCC(O)CNCCNC(=O)Nc2ccc(O)cc2)cc1 (centres undefined), which inhibition [1] is on record?
Answer: inactive

Question: What about the Activity [2] of the same molecule?
Answer: 1.3%

Question: What about the pKd [3] of the same molecule?
Answer: < 5.00

Question: And the pKd ([4]; read-out: Kd)?
Answer: < 5.00

Question: What about the pKd [5] of the same molecule?
Answer: 7.57

Question: And the pKd [6]?
Answer: 7.04

Question: And the pEC50 [7]?
Answer: 7.64

Question: N#Cc1ccccc1OCC(O)CNCCNC(=O)Nc1ccccc1 (centres undefined) was tested. Which Activity [2] did it give?
Answer: 11.7%

Question: For O=C(NCCNCC(O)COc1ccc(OCCOC2CCCC2)cc1)Nc1ccc(O)cc1 (centres undefined), which Selectivity ratio (CHO-K1) is on record?
Answer: 478

Question: What about the Activity [2] of the same molecule?
Answer: 4%

Question: And the pKd [3]?
Answer: < 5.00

Question: And the Kd [4]?
Answer: 1450 nM

Question: What about the pKd [5] of the same molecule?
Answer: 8.55

Question: And the pKd [6]?
Answer: 8.13

Question: And the pEC50 [7]?
Answer: 8.44

Question: How did the Selectivity ratio (CHO-K1) turn out when COc1cccc(NC(=O)NCCNCC(O)COc2ccc(OCCOC3CCCC3)cc2)c1 (centres undefined) was run?
Answer: 51

Question: O=C(NCCNCC(O)COc1ccc(OCCOC2CCCC2)cc1)Nc1ccccc1C(F)(F)F (centres undefined) was tested. Which Selectivity ratio (CHO-K1) did it give?
Answer: 13

Question: For O=C(NCCNCC(O)COc1ccc(OCCOC2CCCC2)cc1)Nc1ccccc1Br (centres undefined), which Selectivity ratio (CHO-K1) is on record?
Answer: 10

Question: Which results are given for O=C(NCCNCC(O)COc1ccc(OCCOCCc2ccc(F)cc2)cc1)Nc1ccc(O)cc1 (centres undefined)?
Answer: Selectivity ratio (CHO-K1): 389; pKd [1]: 5.91; Activity [2]: 7.9%; Kd [3]: 2630 nM; Kd [4]: 891 nM; pKd [5]: 9.00; pEC50 [7]: 8.64

Question: O=C(NCCNCC(O)COc1ccc(OCCOC2CCCC2)cc1)Nc1ccccc1F (centres undefined) was tested. Which Selectivity ratio (CHO-K1) did it give?
Answer: 76

Question: With Cc1cccc(NC(=O)NCCNCC(O)COc2ccc(OCCOC3CCCC3)cc2)c1 (centres undefined) as the molecule, how does the Selectivity ratio (CHO-K1) read?
Answer: 96

Question: How did the Selectivity ratio (CHO-K1) turn out when O=C(NCCNCC(O)COc1ccc(OCCOC2CCCC2)cc1)Nc1ccc(Cl)cc1 (centres undefined) was run?
Answer: 110

Question: How did the pKd [1] turn out when N#Cc1cc(OCCOCC2CC2)ccc1OCC(O)CNCCNC(=O)Nc1ccc(O)cc1 (centres undefined) [LK-204545] was run?
Answer: 5.29

Question: What about the Activity [2] of the same molecule?
Answer: 8.6%

Question: What about the pKd [3] of the same molecule?
Answer: < 5.00

Question: What about the Kd [4] of the same molecule?
Answer: 2880 nM

Question: How did the Selectivity ratio (CHO-K1) turn out when O=C(NCCNCC(O)COc1ccc(OCCOC2CCCC2)cc1)Nc1cccc(C(F)(F)F)c1 (centres undefined) was run?
Answer: 81

Question: How did the Activity (Rattus norvegicus [12]) turn out when Cl.O=C(NCCNCC(O)COc1ccc(OCCOCC2CC2)cc1)Nc1ccc(O)cc1 (centres undefined) was run?
Answer: 44%
